According to article PMC2862812 (Biochimica et biophysica acta, 2009):
Where no end group is shown, it is not given here.

Assay: Tryptophan fluorescence of peptides in phosphate buffer without lipid
Assay type: physicochemical
Details: no lipid; from fluorescence and CD
Method in brief: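 7 μM peptide in buffer without liposomes, pH 8 or 4 (adjusted with dilute NaOH/HCl), temperature-controlled. Trp emission 310–450 nm, excitation 295 nm, slits 2–4/2 nm; CD spectra recorded in parallel.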

Row | Compound | State of the peptide in aqueous solution (solubility / aggregation)
1 | CC[C@H](C)[C@H](NC(=O)[C@@H]1CCCN1C(=O)[C@H](CC(N)=O)NC(=O)[C@H](CCC(N)=O)NC(=O)[C@H](CCC(=O)O)NC(=O)[C@H](C)NC(=O)[C@H](C)N)C(=O)N[C@@H](Cc1ccc(O)cc1)C(=O)N[C@@H](Cc1c[nH]c2ccccc12)C(=O)N[C@@H](C)C(=O)N[C@@H](CCCNC(=N)N)C(=O)N[C@@H](Cc1ccc(O)cc1)C(=O)N[C@@H](C)C(=O)N[C@@H](CC(=O)O)C(=O)N[C@@H](Cc1c[nH]c2ccccc12)C(=O)N[C@@H](CC(C)C)C(=O)N[C@@H](Cc1ccccc1)C(=O)N[C@H](C(=O)N[C@H](C(=O)N1CCC[C@H]1C(=O)N[C@@H](CC(C)C)C(=O)N[C@@H](CC(C)C)C(=O)N[C@@H](CC(C)C)C(=O)N[C@@H](CC(C)C)C(=O)N[C@@H](CC(=O)O)C(=O)N[C@@H](CC(C)C)C(=O)N[C@@H](C)C(=O)N[C@@H](CC(C)C)C(=O)N[C@@H](CC(C)C)C(=O)N[C@H](C(=O)N[C@@H](CC(=O)O)C(=O)N[C@@H](C)C(=O)N[C@@H](CC(=O)O)C(=O)N[C@@H](CCC(=O)O)C(=O)NCC(=O)N[C@H](C(=O)O)[C@@H](C)O)C(C)C)[C@@H](C)O)[C@@H](C)O [WT, reference compound] | unfolded and monomeric
2 | AAEQNPIYWARYADWLFTDLPLLLLDLLALLVDADEGT [3D] | aggregated state of the peptide in solution even at low concentrations
3 | AAEQNPIYWARYADWLFTTPLLLLALALLVDADEGT [D25A] | probably, more aggregated in solution
4 | AAEQNPIYWARYADWLFTTPLLLLELALLVDADEGT [D25E] | remain soluble and monomeric in solution
5 | AAEQNPIYWARYAEWLFTTPLLLLDLALLVDADEGT [D14E] | remain soluble and monomeric in solution
